Measured values gathered from unrelated publications.
Lines come from different studies, so protocols differ.
Sample: plasma

C1=C/COCc2cc(ccc2OCCN2CCCC2)Nc2nccc(n2)-c2cccc(c2)COC/1  Cmax (male Sprague-Dawley rat; oral, 36 mg/kg): 333 ng/mL
COc1ccc(N(Cc2csc(-c3ccccc3)n2)C(=O)CCCCCC(=O)NO)cc1  Cmax (female Sprague-Dawley rat; oral, 30 mg/kg): 4.73 ng/mL
CCCCCCCCCC(=O)N[C@@H](Cc1c[nH]c2ccccc12)C(=O)N[C@H](CC(N)=O)C(=O)N[C@@H](CC(=O)O)C(=O)N[C@@H]1C(=O)NCC(=O)N[C@@H](CCCN)C(=O)N[C@@H](CC(=O)O)C(=O)N[C@H](C)C(=O)N[C@@H](CC(=O)O)C(=O)NCC(=O)N[C@H](CO)C(=O)N[C@@H]([C@H](C)CC(=O)O)C(=O)N[C@@H](CC(=O)c2ccccc2N)C(=O)O[C@@H]1C  Cmax (male Wistar rat; subcutaneous, 125 mg/kg, single dose): 205000 ng/mL
C=CC(=O)N1CCC([C@@H]2CCNc3c(C(N)=O)c(-c4ccc(Oc5ccccc5)cc4)nn32)CC1  Cmax (Sprague-Dawley rat; oral, 16 mg/kg): 426 ng/mL
COc1nc(-c2cccc(-c3ccccc3)c2C)ccc1CNCCNC(=O)CCCCCCCCCCC(=O)N1CCN(CCNC(=O)c2cc3c(=O)n4cccc(C)c4nc3n(CCc3cccs3)c2=N)CC1  Cmax (male Sprague-Dawley rat; intravenous, 2 mg/kg): 1800 ng/mL
C[C@@]12C[C@@]3(O)O[C@@H](O1)[C@]1(COC(=O)c4ccccc4)[C@H]3C[C@@]12O[C@@H]1O[C@H](CO)[C@@H](O)[C@H](O)[C@H]1O  Cmax (male Sprague-Dawley rat; oral, 80 mg/kg): 1.13 ng/mL
Cc1cc2c(C(N)=O)cccc2n1-c1nc2c(c(NCc3ccccc3)n1)CCCN2  Cmax (male Sprague-Dawley rat; intravenous, 1 mg/kg, single dose): 802 ng/mL
COc1cc(C2C3=C(COC3=O)N(CCO)c3cc4c(cc32)CCC4)cc(OC)c1OC (stereo not shown)  Cmax (female Sprague-Dawley rat; intraperitoneal, 50 mg/kg): 915 ng/mL
O=C1CCC(N2Cc3cc(C4CCN(Cc5ccccc5)CC4)ccc3C2=O)C(=O)N1 (stereo not shown)  Cmax (male Sprague-Dawley rat; oral, 3 mg/kg): 72.7 ng/mL
COc1cc(-c2cc(C(C)=O)n3ccccc23)c(OC)cc1Cn1ccnc1  Cmax (male Sprague-Dawley rat; oral, 5 mg/kg): 876 ng/mL
C[C@H]1Oc2cc(cnc2N)-c2c(nn(C)c2C#N)CN(C)C(=O)c2ccc(F)cc21  Cmax (male Sprague-Dawley rat; oral, 10 mg/kg, single dose): 468 ng/mL
CONC(=O)c1cccc2c1cc(C)n2-c1nc2c(c(NCc3ccccc3)n1)CCCN2  Cmax (male Sprague-Dawley rat; oral, 10 mg/kg, single dose): 23.4 ng/mL
CC(=O)O[C@@H]1CC[C@@]2(C)[C@@H](CC[C@]3(C)[C@@H]2C(=O)C=C2[C@@H]4[C@@H](C)[C@H](C)CC[C@]4(C)CC[C@]23C)[C@@]1(C)C(=O)O  Cmax (female Wistar rat; oral, 1 mg/kg, single dose): 3360 ng/mL
CCCCC(=O)Nc1ccc(-c2ccc3ncn(CCC)c(=O)c3c2)cn1  Cmax (male rat; intravenous, 2.5 mg/kg): 3090 ng/mL
C[C@H]1[C@@H](O)O[C@@H]2O[C@@]3(C)CC[C@H]4[C@H](C)CC[C@@H]1[C@@]24OO3  Cmax (male Sprague-Dawley rat; oral, 10 mg/kg): 169 ng/mL
[2H]C([2H])([2H])NC(=O)c1cc(Oc2ccc(NC(=O)Nc3ccc(Cl)c(C(F)(F)F)c3)cc2)ccn1  Cmax (rat; oral, 40 mg/kg, single dose): 7420 ng/mL
